Measurements: ChEMBL document CHEMBL1157439, “Novel benzimidazole derivatives as selective CB2 agonists” (Bioorg Med Chem Lett, 2008)

Tests used:
Cannabinoid receptor 2 [1] = molecular target: T1, Cannabinoid receptor 2 (Homo sapiens, UniProt P34972); experiment: Displacement of [3H]CP-55940 from human CB2 receptor
Cannabinoid receptor 1 = Cannabinoid receptor 1 (Homo sapiens, UniProt P21554); experiment: Displacement of [3H]CP-55940 from human CB1 receptor
Cannabinoid receptor 2 [2] = molecular target: T1, Cannabinoid receptor 2; experiment: Agonist activity at cloned human CB2 receptor in Sf9 cells assessed by [35S]GTPgammaS binding assay relative to delta9-THC; assay type: functional
Cannabinoid receptor 2 [3] = molecular target: T1, Cannabinoid receptor 2; experiment: Agonist activity at cloned human CB2 receptor in Sf9 cells assessed as stimulation of [35S]GTPgammaS binding assay; assay type: functional
How it was run: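 Sf9 membranes carrying cloned human CB2, in 50 mM Hepes, 20 mM NaOH, 100 mM NaCl, 1 mM EDTA, 5 mM MgCl2, 0.1% BSA plus GDP, pH 7.4. 10-point dose–response with [35S]GTPγS (~130,000 dpm/well), 1 h, room temperature. Filtered and washed (Tris/MgCl2/NaCl pH 7.4, 4 °C), then scintillation counted.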

Sequence of Cannabinoid receptor 1 (P21554 whole entry): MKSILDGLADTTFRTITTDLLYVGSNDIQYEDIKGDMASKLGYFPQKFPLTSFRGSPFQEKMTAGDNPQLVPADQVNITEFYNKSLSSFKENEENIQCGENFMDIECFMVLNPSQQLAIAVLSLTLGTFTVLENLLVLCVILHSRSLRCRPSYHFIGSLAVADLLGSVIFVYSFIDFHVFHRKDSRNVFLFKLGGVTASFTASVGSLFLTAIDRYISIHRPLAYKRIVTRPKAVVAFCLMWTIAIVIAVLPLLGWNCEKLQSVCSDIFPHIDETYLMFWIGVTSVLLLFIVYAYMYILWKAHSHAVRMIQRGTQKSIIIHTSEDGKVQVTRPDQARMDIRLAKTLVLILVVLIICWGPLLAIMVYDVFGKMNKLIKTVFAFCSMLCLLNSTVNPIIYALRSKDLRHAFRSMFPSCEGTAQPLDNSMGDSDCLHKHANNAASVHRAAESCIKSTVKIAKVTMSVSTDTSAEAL
T1 sequence (P34972 whole entry): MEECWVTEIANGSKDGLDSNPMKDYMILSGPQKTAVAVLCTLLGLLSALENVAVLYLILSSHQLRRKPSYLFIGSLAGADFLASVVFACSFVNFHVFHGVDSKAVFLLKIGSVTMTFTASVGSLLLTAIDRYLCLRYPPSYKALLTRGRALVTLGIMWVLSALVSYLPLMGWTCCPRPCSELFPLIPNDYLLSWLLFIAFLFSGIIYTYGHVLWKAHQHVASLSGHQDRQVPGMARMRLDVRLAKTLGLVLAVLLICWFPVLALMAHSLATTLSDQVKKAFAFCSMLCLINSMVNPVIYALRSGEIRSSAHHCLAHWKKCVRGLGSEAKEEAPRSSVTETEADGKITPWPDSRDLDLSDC

| SMILES | Ki (Cannabinoid receptor 2 [1]) | Ki (Cannabinoid receptor 1) | Emax (Cannabinoid receptor 2 [2]) | EC50 (Cannabinoid receptor 2 [3]) |
| --- | --- | --- | --- | --- |
| CCOc1ccc(Cc2nc3cc(C(=O)N(CC)CC)ccc3n2Cc2ccccn2)cc1 | 39 nM | > 5000 nM | 77% | 25 nM |
| CCCN(C)C(=O)c1ccc2c(c1)nc(Cc1ccc(OCC)cc1)n2CC1CC1 | 7.6 nM | > 5000 nM | 54% | 3.2 nM |
| CCN(CC)C(=O)c1ccc2c(c1)nc(Cc1ccc(OC)cc1)n2CCC(C)C | 17 nM | > 5000 nM | 43% | 7.3 nM |
| CCN(CC)C(=O)c1ccc2c(c1)nc(Cc1ccc(OC(C)C)cc1)n2CCC(C)C | 4.5 nM | 4680 nM | 79% | 2.4 nM |
| CCOc1ccc(Cc2nc3cc(N(C)C(=O)N4CCCCC4)ccc3n2CC2CC2)cc1 | 4 nM | 3480 nM | 60% | 3.3 nM |
| CCN(CC)C(=O)c1ccc2c(c1)nc(Cc1ccc(OCC(F)(F)F)cc1)n2CCC(C)C | 57 nM | > 5000 nM | 68% | 65 nM |
| Cc1c(C(=O)c2cccc3ccccc23)c2cccc3c2n1[C@H](CN1CCOCC1)CO3 | – | – | 64% | – |
| CCN(CC)C(=O)c1ccc2c(c1)nc(Cc1ccc(O)cc1)n2CCC(C)C | 799 nM | > 5000 nM | – | – |
| CCOc1ccc(Cc2nc3cc(C(=O)N(CC)CC)ccc3n2Cc2ccco2)cc1 | 11 nM | > 5000 nM | 78% | 3.3 nM |
| CCOc1ccc(Cc2nc3cc(C(=O)N(CC(F)(F)F)CC(F)(F)F)ccc3n2CC2CC2)cc1 | – | 4530 nM | 51% | 2 nM |
| CCOc1ccc(Cc2nc3cc(N(C)C(=O)c4cccs4)ccc3n2CC2CC2)cc1 | 5 nM | 2480 nM | 51% | 2.6 nM |
| CCOc1ccc(Cc2nc3cc(C(=O)N(CC)CC)ccc3n2CC2CCCC2)cc1 | 1 nM | 491 nM | 79% | 0.7 nM |
| CCN(CC)C(=O)c1ccc2c(c1)nc(Cc1ccc(OCC3CC3)cc1)n2CCC(C)C | 53 nM | 4190 nM | 75% | 43 nM |
| CCOc1ccc(Cc2nc3cc(C(N)=O)ccc3n2CC2CC2)cc1 | > 5000 nM | > 5000 nM | – | – |
| CCN(CC)C(=O)c1ccc2c(c1)nc(Cc1ccc(OC(F)(F)F)cc1)n2CCC(C)C | 25 nM | > 5000 nM | 29% | 11 nM |
| CCOc1ccc(Cc2nc3cc(C(=O)N(CC)CC)ccc3n2Cc2cc[n+]([O-])cc2)cc1 | 588 nM | > 5000 nM | – | – |
| CCOc1ccc(Cc2nc3cc(C(=O)N(CC)CC)ccc3n2Cc2ccncc2)cc1 | 16 nM | > 5000 nM | 78% | 5 nM |
| CCOc1ccc(Cc2nc3cc(N(C)C(=O)NC(C)C)ccc3n2CC2CC2)cc1 | 5.7 nM | > 5000 nM | 51% | 6.4 nM |
| CCOc1ccc(Cc2nc3cc(C(=O)N(CC)CC)ccc3n2CC2CC2)nc1 | 27 nM | > 5000 nM | 63% | 22 nM |
| CCOc1ccc(Cc2nc3cc(C(=O)N(CC)CC)ccc3n2CC2CCOCC2)cc1 | 3.9 nM | 1210 nM | 89% | 1 nM |
| CCN(CC)C(=O)c1ccc2c(c1)nc(Cc1ccc(OC3CCCCC3)cc1)n2CCC(C)C | 526 nM | > 5000 nM | – | – |
| CCOc1ccc(Cc2nc3cc(C(=O)N(CC)CC)ccc3n2CCC(C)C)cc1 | – | > 5000 nM | 63% | – |
| CCOc1ccc(Cc2nc3cc(C(=O)N(CC)CC)ccc3n2CC2CCCCC2)cc1 | 3.7 nM | 110 nM | 79% | 0.52 nM |
| CCOc1ccc(Cc2nc3cc(C(=O)N(CC)CC)ccc3n2CC2CC2)cc1 | 4.1 nM | > 5000 nM | 68% | 2.1 nM |

| SMILES | Ki (Cannabinoid receptor 2 [1]) | Ki (Cannabinoid receptor 1) | Emax (Cannabinoid receptor 2 [2]) | EC50 (Cannabinoid receptor 2 [3]) |
| --- | --- | --- | --- | --- |
| CCOc1ccc(Cc2nc3cc(N(C)C(C)=O)ccc3n2CC2CC2)cc1 | 1350 nM | > 5000 nM | – | – |
| CCCN(CCC)C(=O)c1ccc2c(c1)nc(Cc1ccc(OCC)cc1)n2CC1CC1 | 2.8 nM | 2610 nM | 67% | 2 nM |
| CCOc1ccc(C(=O)c2nc3cc(C(=O)N(CC)CC)ccc3n2CCC(C)C)cc1 | 35 nM | > 5000 nM | 55% | 25 nM |
| CCNC(=O)c1ccc2c(c1)nc(Cc1ccc(OCC)cc1)n2CC1CC1 | 63 nM | > 5000 nM | 53% | 52 nM |
| CCOc1ccc(Cc2nc3cc(C(=O)N(CC)CC)ccc3n2CC23CC4CC(CC(C4)C2)C3)cc1 | 2.8 nM | 406 nM | 81% | 1.3 nM |
| CCOc1ccc(Cc2nc3cc(C(=O)N(CC)CC)ccc3n2CC2CCNCC2)cc1 | 2920 nM | > 5000 nM | – | – |
| CCOc1ccc(Cc2nc3cc(C(=O)N4CCCCC4)ccc3n2CC2CC2)cc1 | 6.9 nM | > 5000 nM | 45% | 3 nM |
| CCOc1ccc(C(O)c2nc3cc(C(=O)N(CC)CC)ccc3n2CCC(C)C)cc1 (configuration not stated) | 57 nM | > 5000 nM | 70% | – |
| CCOc1ccc(Cc2nc3cc(NC(C)=O)ccc3n2CC2CC2)cc1 | > 5000 nM | > 5000 nM | – | – |
| CCOc1ccc(Cc2nc3cc(C(=O)N(CC)CC)ccc3n2CC2CCC2)cc1 | 1.6 nM | 3120 nM | 64% | 1.3 nM |
| CCOc1ccc(Cc2nc3cc(N(C)C(=O)N(C)C)ccc3n2CC2CC2)cc1 | 41 nM | > 5000 nM | 55% | 36 nM |
| CCOc1ccc(Cc2nc3cc(C(=O)N(C)C4CCCCC4)ccc3n2CC2CC2)cc1 | 11 nM | > 5000 nM | 60% | 4.2 nM |
| CCOc1ccc(Cc2nc3cc(C(=O)N(CC)CC)ccc3n2Cc2ccccc2)cc1 | 12 nM | 4770 nM | 88% | 1.1 nM |
| CCN(CC)C(=O)c1ccc2c(c1)nc(Cc1ccc(OC3CCCC3)cc1)n2CCC(C)C | 43 nM | > 5000 nM | 83% | 18 nM |
| CCOc1ccc(Cc2nc3cc(C(=O)N(CC)CC)ccc3n2C[C@H]2CCCO2)cc1 | 23 nM | > 5000 nM | 62% | 8.3 nM |
| CCOc1ccc(Cc2nc3cc(C(=O)N(CC)CC)ccc3n2C[C@@H]2CCCO2)cc1 | 15 nM | > 5000 nM | 76% | 4.8 nM |
| CCOc1ccc(Cc2nc3cc(C(=O)N4CCCC4)ccc3n2CC2CC2)cc1 | 14 nM | > 5000 nM | 51% | 6.2 nM |
| CCOc1ccc(Cc2nc3cc(NC)ccc3n2CC2CC2)cc1 | 4340 nM | > 5000 nM | – | – |
| CCN(CC)C(=O)c1ccc2c(c1)nc(Cc1ccc(Oc3ccccc3)cc1)n2CCC(C)C | 4.9 nM | 2400 nM | 66% | 3.2 nM |
| CCN(CC)C(=O)c1ccc2c(c1)nc(Cc1ccc(OC3CCC3)cc1)n2CCC(C)C | 44 nM | > 5000 nM | 73% | 24 nM |
| CCOc1ccc(Cc2nc3cc(C(=O)N(CC)CC)ccc3n2CC2CC2)cn1 | – | > 5000 nM | – | – |
| CCOc1ccc(Cc2nc3cc(N(C)C(=O)CC(C)C)ccc3n2CC2CC2)cc1 | 4 nM | > 5000 nM | 54% | 2.7 nM |
| CCOc1ccc(Cc2nc3cc(N(C)C(=O)N(CC)CC)ccc3n2CC2CC2)cc1 | 5.9 nM | > 5000 nM | 48% | 2 nM |
